Measured values published in ChEMBL document CHEMBL4229371, “Discovery of [1,2,4]triazolo[3,4-b][1,3,4]thiadiazole derivatives as novel, potent and selective c-Met kinase inhibitors: Synthesis, SAR study, and biological activity” (Eur J Med Chem, 2018).

How the values were obtained:
[1] = system: EBC-1; assay: Antiproliferative activity against human EBC1 cells at 5 uM after 72 hrs by Cell Titer-Glo assay; format: functional
Method in brief: (§1)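 Cell Titer-Glo viability assay. Exponentially growing cells were plated at 4000 per well in RPMI-1640 with 10% FPS and incubated 12 h at 37 °C in 5% CO2. Compound was then added at the indicated final concentrations and cells were held 72 h at 37 °C in 5% CO2. CTG reagent was applied for 10 min at room temperature. Inhibition % = (1 − Vsample/Vvehicle control) × 100.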

[2] = system: SNU-5; assay: Antiproliferative activity against human SNU5 cells at 5 uM after 72 hrs by Cell Titer-Glo assay; format: functional; method in brief: as §1
[3] = system: MKN-45; assay: Antiproliferative activity against human MKN45 cells at 5 uM after 72 hrs by Cell Titer-Glo assay; format: functional; method in brief: as §1
[4] = system: MKN-45; assay: Antiproliferative activity against human MKN45 cells at 1 uM after 72 hrs by Cell Titer-Glo assay; format: functional; method in brief: as §1
[5] = system: EBC-1; assay: Antiproliferative activity against human EBC1 cells at 1 uM after 72 hrs by Cell Titer-Glo assay; format: functional; method in brief: as §1
[6] = system: EBC-1; assay: Antiproliferative activity against human EBC1 cells after 72 hrs by Cell Titer-Glo assay; format: functional, cell-based; details: EBC-1, 72 h; method in brief: as §1
[7] = target: Tyrosine-protein kinase Lck (Homo sapiens) (UniProt P06239); assay: Inhibition of GST-tagged human LCK at 5 uM preincubated for 20 mins followed by [33P]-ATP addition measured after 2 hrs by Hot-Spot kinase assay
Method in brief: (§2)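 Radiometric filter-binding assay with 5 nM human GST-tagged kinase and substrate. Buffer was 20 mM Hepes pH 7.5, 10 mM MgCl2, 1 mM EGTA, 0.02% Brij35, 0.02 mg/mL BSA, 0.1 mM Na3VO4, 2 mM DTT and 1% DMSO. Compound in DMSO was preincubated with kinase for 20 min at room temperature. 33P-ATP was then added and the reaction ran 2 h at room temperature. IC50 values came from curve fitting.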

[8] = target: Tyrosine-protein kinase ABL1 (Homo sapiens) (UniProt P00519); assay: Inhibition of GST-tagged human ABL1 at 5 uM preincubated for 20 mins followed by [33P]-ATP addition measured after 2 hrs by Hot-Spot kinase assay; method in brief: as §2
[9] = target: T1, Hepatocyte growth factor receptor (Homo sapiens, UniProt P08581); assay: Inhibition of HGF-induced c-MET phosphorylation at Tyr1234/1235 in human MKN45 cells after 1 hr by Western blot analysis; format: cell-based
T1 sequence (P08581 whole entry): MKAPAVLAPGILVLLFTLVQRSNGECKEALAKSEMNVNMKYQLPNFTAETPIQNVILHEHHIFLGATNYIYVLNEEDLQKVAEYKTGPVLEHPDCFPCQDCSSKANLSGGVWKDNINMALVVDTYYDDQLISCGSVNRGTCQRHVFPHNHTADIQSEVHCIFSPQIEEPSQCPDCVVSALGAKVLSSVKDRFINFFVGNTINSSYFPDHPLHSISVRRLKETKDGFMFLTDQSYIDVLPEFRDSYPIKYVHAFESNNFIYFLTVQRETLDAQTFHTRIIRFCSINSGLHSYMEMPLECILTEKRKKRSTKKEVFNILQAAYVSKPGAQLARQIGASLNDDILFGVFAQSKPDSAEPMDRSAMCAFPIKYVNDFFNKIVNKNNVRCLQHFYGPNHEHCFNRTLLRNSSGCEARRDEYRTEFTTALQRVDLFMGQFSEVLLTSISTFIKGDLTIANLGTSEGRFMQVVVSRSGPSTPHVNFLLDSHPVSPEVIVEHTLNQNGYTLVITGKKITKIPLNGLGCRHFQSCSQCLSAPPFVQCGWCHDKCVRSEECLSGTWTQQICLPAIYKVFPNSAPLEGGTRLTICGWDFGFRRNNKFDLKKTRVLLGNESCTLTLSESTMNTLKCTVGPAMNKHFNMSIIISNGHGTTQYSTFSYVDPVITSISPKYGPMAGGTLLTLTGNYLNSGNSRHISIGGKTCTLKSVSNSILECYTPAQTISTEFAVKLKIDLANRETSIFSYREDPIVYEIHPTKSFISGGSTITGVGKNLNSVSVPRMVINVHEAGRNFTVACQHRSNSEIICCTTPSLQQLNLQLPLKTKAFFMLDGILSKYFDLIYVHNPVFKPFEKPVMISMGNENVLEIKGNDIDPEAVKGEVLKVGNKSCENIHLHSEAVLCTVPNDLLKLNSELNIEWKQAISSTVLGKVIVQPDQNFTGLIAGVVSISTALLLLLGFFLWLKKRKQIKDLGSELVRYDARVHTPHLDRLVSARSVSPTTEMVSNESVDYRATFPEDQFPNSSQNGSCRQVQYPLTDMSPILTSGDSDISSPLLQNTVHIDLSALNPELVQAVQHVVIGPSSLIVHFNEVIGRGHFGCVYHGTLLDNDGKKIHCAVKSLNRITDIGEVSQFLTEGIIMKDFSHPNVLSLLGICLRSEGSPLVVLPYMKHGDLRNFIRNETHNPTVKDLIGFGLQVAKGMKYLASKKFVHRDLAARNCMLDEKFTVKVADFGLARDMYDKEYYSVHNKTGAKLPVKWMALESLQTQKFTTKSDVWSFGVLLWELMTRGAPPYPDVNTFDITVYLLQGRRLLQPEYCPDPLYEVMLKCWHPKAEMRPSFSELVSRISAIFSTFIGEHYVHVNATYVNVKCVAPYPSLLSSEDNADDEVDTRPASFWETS
Method in brief: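 MKN45 cells were plated at 2x10^4 per well in RPMI-1640 with 10% FPS and treated with a range of doses for 1 h. Lysis was in ice-cold RIPA with protease inhibitors. Lysate holding 30 µg protein (BCA) was run on SDS-PAGE and blotted to PVDF. Membranes were blocked in 5% skim milk, given primary antibody overnight at 4 °C, then HRP secondary for 1 h at room temperature, and read by ECL.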

[10] = target: T2, Receptor-type tyrosine-protein kinase FLT3 (Homo sapiens, UniProt P36888); assay: Inhibition of GST-tagged human FLT3 preincubated for 20 mins followed by [33P]-ATP addition measured after 2 hrs by Hot-Spot kinase assay; method in brief: as §2
T2 sequence (P36888 whole entry): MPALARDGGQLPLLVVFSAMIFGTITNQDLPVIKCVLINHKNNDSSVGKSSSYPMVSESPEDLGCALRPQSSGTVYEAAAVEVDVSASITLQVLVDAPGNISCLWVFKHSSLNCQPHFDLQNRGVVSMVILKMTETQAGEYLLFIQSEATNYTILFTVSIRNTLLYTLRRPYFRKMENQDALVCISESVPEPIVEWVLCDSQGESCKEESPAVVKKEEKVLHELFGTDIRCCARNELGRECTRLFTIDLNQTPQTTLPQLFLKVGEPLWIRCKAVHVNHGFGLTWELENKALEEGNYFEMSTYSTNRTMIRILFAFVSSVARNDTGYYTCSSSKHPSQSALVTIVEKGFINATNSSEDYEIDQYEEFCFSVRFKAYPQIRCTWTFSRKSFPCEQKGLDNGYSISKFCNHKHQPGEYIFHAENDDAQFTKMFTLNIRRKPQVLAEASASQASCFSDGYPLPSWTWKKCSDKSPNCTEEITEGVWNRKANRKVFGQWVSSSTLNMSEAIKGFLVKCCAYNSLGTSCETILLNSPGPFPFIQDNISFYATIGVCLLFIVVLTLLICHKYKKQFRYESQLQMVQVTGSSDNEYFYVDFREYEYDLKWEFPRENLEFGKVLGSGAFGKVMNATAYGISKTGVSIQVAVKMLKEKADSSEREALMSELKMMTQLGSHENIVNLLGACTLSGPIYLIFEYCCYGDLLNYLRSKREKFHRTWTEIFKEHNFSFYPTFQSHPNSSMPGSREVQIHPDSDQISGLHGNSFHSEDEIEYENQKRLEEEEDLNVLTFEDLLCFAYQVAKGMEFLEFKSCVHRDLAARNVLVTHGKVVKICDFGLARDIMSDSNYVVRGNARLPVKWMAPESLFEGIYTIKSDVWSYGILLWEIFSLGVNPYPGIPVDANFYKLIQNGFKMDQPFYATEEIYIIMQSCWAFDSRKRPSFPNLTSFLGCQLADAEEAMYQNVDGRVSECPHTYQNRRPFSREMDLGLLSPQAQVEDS

[11] = target: ALK tyrosine kinase receptor (Homo sapiens) (UniProt Q9UM73); assay: Inhibition of GST-tagged human ALK at 5 uM preincubated for 20 mins followed by [33P]-ATP addition measured after 2 hrs by Hot-Spot kinase assay; method in brief: as §2
[12] = target: Mast/stem cell growth factor receptor Kit (Homo sapiens) (UniProt P10721); assay: Inhibition of GST-tagged human c-KIT at 5 uM preincubated for 20 mins followed by [33P]-ATP addition measured after 2 hrs by Hot-Spot kinase assay; method in brief: as §2
Chain of Mast/stem cell growth factor receptor Kit (Homo sapiens) (P10721 whole entry): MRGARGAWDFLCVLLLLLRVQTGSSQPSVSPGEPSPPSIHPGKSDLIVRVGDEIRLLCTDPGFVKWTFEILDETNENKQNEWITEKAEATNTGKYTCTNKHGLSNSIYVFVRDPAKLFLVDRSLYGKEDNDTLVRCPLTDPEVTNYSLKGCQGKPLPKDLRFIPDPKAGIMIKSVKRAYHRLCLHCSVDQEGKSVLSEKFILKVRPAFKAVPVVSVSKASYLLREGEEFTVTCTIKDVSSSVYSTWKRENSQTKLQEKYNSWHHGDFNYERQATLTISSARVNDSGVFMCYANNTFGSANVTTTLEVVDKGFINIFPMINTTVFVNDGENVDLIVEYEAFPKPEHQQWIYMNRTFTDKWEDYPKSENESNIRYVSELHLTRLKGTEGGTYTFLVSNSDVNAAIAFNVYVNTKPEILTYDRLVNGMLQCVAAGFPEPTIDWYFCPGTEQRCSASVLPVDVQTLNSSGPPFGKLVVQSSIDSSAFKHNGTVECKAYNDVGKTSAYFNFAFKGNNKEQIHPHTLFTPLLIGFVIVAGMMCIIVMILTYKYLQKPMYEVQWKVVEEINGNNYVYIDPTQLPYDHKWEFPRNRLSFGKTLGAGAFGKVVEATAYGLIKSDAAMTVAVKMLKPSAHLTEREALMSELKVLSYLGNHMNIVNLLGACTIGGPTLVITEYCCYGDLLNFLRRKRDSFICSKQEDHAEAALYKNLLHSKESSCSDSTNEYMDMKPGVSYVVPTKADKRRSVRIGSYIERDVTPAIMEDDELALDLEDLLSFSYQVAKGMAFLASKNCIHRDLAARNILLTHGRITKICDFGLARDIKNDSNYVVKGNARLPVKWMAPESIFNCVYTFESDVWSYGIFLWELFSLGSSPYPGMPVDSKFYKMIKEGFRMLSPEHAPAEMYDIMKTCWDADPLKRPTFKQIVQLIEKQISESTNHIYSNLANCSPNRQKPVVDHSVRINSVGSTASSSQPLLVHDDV

[13] = target: BDNF/NT-3 growth factors receptor (Homo sapiens) (UniProt Q16620); assay: Inhibition of GST-tagged human TRKB at 5 uM preincubated for 20 mins followed by [33P]-ATP addition measured after 2 hrs by Hot-Spot kinase assay; method in brief: as §2
[14] = target: Angiopoietin-1 receptor (Homo sapiens) (UniProt Q02763); assay: Inhibition of GST-tagged human TIE2 at 5 uM preincubated for 20 mins followed by [33P]-ATP addition measured after 2 hrs by Hot-Spot kinase assay; method in brief: as §2
[15] = target: Tyrosine-protein kinase receptor UFO (Homo sapiens) (UniProt P30530); assay: Inhibition of GST-tagged human AXL at 5 uM preincubated for 20 mins followed by [33P]-ATP addition measured after 2 hrs by Hot-Spot kinase assay; method in brief: as §2
[16] = target: Vascular endothelial growth factor receptor 2 (Homo sapiens) (UniProt P35968); assay: Inhibition of GST-tagged human KDR at 5 uM preincubated for 20 mins followed by [33P]-ATP addition measured after 2 hrs by Hot-Spot kinase assay; method in brief: as §2
Chain of Vascular endothelial growth factor receptor 2 (Homo sapiens) (P35968 whole entry): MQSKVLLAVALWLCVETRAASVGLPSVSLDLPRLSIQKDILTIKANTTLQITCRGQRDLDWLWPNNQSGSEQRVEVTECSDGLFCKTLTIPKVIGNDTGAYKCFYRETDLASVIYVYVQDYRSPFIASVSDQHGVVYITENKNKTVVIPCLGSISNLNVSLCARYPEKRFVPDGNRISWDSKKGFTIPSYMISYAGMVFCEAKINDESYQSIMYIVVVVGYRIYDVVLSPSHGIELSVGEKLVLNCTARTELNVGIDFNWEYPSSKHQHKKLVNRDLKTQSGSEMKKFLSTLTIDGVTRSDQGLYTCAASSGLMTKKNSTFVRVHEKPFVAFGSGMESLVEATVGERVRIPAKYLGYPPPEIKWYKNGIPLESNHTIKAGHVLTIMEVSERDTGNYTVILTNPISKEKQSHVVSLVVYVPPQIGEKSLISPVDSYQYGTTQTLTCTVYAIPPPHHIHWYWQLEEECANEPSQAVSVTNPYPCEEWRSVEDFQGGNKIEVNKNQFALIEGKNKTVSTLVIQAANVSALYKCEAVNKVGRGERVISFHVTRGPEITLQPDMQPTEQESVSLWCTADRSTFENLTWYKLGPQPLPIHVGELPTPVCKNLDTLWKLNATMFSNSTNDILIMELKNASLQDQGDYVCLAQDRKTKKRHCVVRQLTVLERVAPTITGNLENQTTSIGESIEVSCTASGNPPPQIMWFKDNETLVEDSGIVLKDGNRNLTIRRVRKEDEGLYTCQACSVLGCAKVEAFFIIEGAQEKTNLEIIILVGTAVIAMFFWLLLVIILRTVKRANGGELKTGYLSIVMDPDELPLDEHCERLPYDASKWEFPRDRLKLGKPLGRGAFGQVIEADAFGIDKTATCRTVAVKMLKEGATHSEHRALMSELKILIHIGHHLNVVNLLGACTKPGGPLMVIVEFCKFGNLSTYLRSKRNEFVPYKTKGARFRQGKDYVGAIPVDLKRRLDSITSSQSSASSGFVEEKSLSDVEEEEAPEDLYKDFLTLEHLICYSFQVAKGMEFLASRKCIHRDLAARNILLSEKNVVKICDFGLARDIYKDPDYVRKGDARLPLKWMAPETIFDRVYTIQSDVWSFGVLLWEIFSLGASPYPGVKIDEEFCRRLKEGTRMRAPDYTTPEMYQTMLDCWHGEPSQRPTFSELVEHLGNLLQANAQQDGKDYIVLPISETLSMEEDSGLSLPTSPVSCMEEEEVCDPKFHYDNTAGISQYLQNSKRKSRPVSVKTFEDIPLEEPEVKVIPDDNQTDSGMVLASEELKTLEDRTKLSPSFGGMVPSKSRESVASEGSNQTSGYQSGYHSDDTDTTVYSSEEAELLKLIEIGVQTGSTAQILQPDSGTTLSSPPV

[17] = target: Platelet-derived growth factor receptor alpha (Homo sapiens) (UniProt P16234); assay: Inhibition of GST-tagged human PDGFRalpha at 5 uM preincubated for 20 mins followed by [33P]-ATP addition measured after 2 hrs by Hot-Spot kinase assay; method in brief: as §2
Chain of Platelet-derived growth factor receptor alpha (Homo sapiens) (P16234 whole entry): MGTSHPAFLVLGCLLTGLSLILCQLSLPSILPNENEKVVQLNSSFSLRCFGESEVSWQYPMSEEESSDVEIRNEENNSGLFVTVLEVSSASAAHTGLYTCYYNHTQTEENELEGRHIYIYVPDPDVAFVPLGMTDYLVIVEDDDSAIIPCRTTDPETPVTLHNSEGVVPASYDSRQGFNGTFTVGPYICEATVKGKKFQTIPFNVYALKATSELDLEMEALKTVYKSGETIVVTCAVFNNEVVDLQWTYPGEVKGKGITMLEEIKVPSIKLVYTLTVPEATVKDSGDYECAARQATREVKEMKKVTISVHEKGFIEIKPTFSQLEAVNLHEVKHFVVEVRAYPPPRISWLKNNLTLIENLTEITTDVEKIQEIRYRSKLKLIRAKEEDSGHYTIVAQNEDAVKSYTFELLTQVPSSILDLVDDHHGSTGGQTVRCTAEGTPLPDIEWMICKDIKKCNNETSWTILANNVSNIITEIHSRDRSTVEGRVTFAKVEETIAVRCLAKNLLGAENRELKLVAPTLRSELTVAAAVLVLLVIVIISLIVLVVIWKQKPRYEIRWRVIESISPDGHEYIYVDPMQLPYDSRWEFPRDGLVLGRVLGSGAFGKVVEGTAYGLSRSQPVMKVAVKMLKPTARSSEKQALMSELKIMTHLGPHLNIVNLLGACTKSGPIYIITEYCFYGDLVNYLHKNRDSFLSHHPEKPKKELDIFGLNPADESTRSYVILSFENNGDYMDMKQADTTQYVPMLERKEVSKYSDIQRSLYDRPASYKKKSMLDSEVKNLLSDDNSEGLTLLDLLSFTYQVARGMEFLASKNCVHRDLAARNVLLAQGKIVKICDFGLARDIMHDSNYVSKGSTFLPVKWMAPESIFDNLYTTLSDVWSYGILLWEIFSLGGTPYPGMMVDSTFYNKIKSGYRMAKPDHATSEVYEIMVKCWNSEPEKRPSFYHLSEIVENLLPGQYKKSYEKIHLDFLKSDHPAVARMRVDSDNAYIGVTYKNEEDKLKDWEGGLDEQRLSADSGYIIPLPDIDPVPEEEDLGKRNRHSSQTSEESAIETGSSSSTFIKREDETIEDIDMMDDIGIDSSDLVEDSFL

[18] = target: Receptor-type tyrosine-protein kinase FLT3 (Homo sapiens) (UniProt P36888); assay: Inhibition of GST-tagged human FLT3 at 5 uM preincubated for 20 mins followed by [33P]-ATP addition measured after 2 hrs by Hot-Spot kinase assay; method in brief: as §2
[19] = target: Proto-oncogene tyrosine-protein kinase receptor Ret (Homo sapiens) (UniProt P07949); assay: Inhibition of GST-tagged human RET at 5 uM preincubated for 20 mins followed by [33P]-ATP addition measured after 2 hrs by Hot-Spot kinase assay; method in brief: as §2
[20] = target: T1, Hepatocyte growth factor receptor; assay: Inhibition of GST-tagged human c-MET preincubated for 20 mins followed by [33P]-ATP addition and measured after 2 hrs by Hot-Spot kinase assay
[21] = target: Vascular endothelial growth factor receptor 1 (Homo sapiens) (UniProt P17948); assay: Inhibition of GST-tagged human FLT1 at 5 uM preincubated for 20 mins followed by [33P]-ATP addition measured after 2 hrs by Hot-Spot kinase assay; method in brief: as §2

| IC50 [20] [µM] | Compound | Activity [1] [%] | Activity [2] [%] | Activity [3] [%] | Activity [4] [%] | Activity [5] [%] | IC50 [6] [µM] | also measured |
| --- | --- | --- | --- | --- | --- | --- | --- | --- |
|  | COCCn1ccc(-c2nn3c(COc4ccnc5cc(OC)ccc45)nnc3s2)c1 | 78.6 | 46.1 | 73 | 71.1 | 89 | 0.327 |  |
|  | COc1ccc2c(OCc3nnc4sc(-c5ccc(F)cc5)nn34)ccnc2c1 | 83.1 | 65.8 | 71 | 68.5 | 89.4 | 0.187 |  |
|  | C[C@@H](Oc1cc(-c2cnn(C3CCNCC3)c2)cnc1N)c1c(Cl)ccc(F)c1Cl [CRIZOTINIB] | 94.4 | 80 | 77.7 | 82.6 | 93.1 | 0.039 |  |
|  | COc1ccc2c(OCc3nnc4sc(-c5ccn(CC6CC6)c5)nn34)ccnc2c1 | 75.9 | 52.2 | 66.6 | 41.1 | 87.2 | 0.351 |  |
|  | COc1ccc2c(OCc3nnc4sc(-c5cc(F)c(F)c(F)c5)nn34)ccnc2c1 | 84.5 | 44.7 | 29.8 |  | 89.3 | 0.403 |  |
|  | COc1ccc2c(OCc3nnc4sc(-c5ccncc5)nn34)ccnc2c1 | 83.7 | 65.7 | 73 | 73.8 | 91.6 | 0.289 |  |
|  | COc1ccc2[nH]c(-c3nn4c(COc5ccnc6cc(OC)ccc56)nnc4s3)cc2c1 | 84 | 60 | 61.2 | 75.3 | 82.2 | 0.0856 |  |
| 0.00202 | COc1ccc2c(OCc3nnc4sc(-c5cnn(C)c5)nn34)ccnc2c1 | 84.4 | 68.7 | 71.9 | 73.6 | 90.9 | 0.088 | inhibition [7]: -0.81%; inhibition [8]: 14.9%; inhibition [9]: Dose-dependent effect; IC50 [10]: 1.37 µM; inhibition [11]: -1.59%; inhibition [12]: 10.9%; inhibition [13]: 0.04%; inhibition [14]: -7.71%; inhibition [15]: 11.1%; inhibition [16]: -3.93%; inhibition [17]: -3.29%; inhibition [18]: 69.7%; inhibition [19]: -0.73%; inhibition [21]: 0.28% |
| 0.0793 | COc1ccc(Cc2nnc3sc(-c4cc5ccccc5[nH]4)nn23)cc1 | 87.3 | 70.2 | 76.3 | 78.1 | 86.5 | 0.107 |  |
|  | COc1ccc2c(OCc3nnc4sc(-c5cc6cc(F)ccc6[nH]5)nn34)ccnc2c1 | 42.3 | 54.4 | 47.7 |  |  |  |  |
| > 10 | O=C(Oc1ccc(Cc2nnc3sc(-c4cc5ccccc5[nH]4)nn23)cc1)c1cc2ccccc2[nH]1 |  |  |  |  |  |  |  |
|  | COc1ccc(-c2nn3c(COc4ccnc5cc(OC)ccc45)nnc3s2)cc1 | 85.2 | 74.5 | 72 | 76.4 | 89.1 | 0.161 |  |
|  | COc1cccc(-c2nn3c(COc4ccnc5cc(OC)ccc45)nnc3s2)c1 | 85.4 | 65.7 | 66.6 | 37.8 | 91.5 | 0.472 |  |
|  | COc1ccc2c(OCc3nnc4sc(-c5ccc[nH]5)nn34)ccnc2c1 | 83.7 | 72.4 | 76.8 | 79.3 | 80.5 | 0.149 |  |
|  | COc1ccc2c(OCc3nnc4sc(-c5cccn5C)nn34)ccnc2c1 | 86.3 | 14.5 | 28.1 |  | 7.4 |  |  |
| > 10 | CNC(=O)COc1ccc(Cc2nnc3sc(-c4cnn(C)c4)nn23)cc1 |  |  |  |  |  |  |  |
|  | COc1ccc2c(OCc3nnc4sc(-c5ccn(C6CCCC6)c5)nn34)ccnc2c1 | 72.1 | 42 | 47.6 |  | 41.3 |  |  |
|  | COc1ccc2c(OCc3nnc4sc(-c5cccc(F)c5)nn34)ccnc2c1 | 81.4 | 66.3 | 71.3 | 13.2 | 86.7 | 0.504 |  |
|  | COc1ccc2c(OCc3nnc4sc(-c5cc6ccccc6n5C)nn34)ccnc2c1 | 87 | 67.7 | 74.1 | 60.8 | 91.6 | 0.313 |  |
| > 10 | Cn1cc(-c2nn3c(Cc4ccc(OCCN5CCOCC5)cc4)nnc3s2)cn1 |  |  |  |  |  |  |  |
|  | COc1ccc2c(OCc3nnc4sc(-c5cc[nH]c5)nn34)ccnc2c1 | 85.9 | 71.5 | 70.5 | 71.1 | 90.6 | 0.353 |  |
| > 10 | Cn1cc(C(=O)Oc2ccc(Cc3nnc4sc(-c5cnn(C)c5)nn34)cc2)cn1 |  |  |  |  |  |  |  |
| > 10 | CN(C)C(=O)COc1ccc(Cc2nnc3sc(-c4cnn(C)c4)nn23)cc1 |  |  |  |  |  |  |  |
